Test results published in PubChem BioAssay.
The source made the active and inactive calls.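 How the source made its calls, unless noted: active means viability loss from added drug above about 55%, and viability with drug at most 40%, in both replicates (limit read from the data, passing the limit was not always enough); inconclusive means both conditions met in only one replicate; inactive means neither replicate meets both conditions.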

Tests used:
[1] = HUVEC growth inhibition – cell-based, human, primary screen (AID 575;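 active means viability at or below 30% in both replicate assays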;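 further: 100% = median of untreated cell wells with 0.1% DMSO on each plate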); conditions: HUVEC proliferation, CellTiter-Glo luminescence, 72 h; at 10 µM; stronger effect = lower value
Summary of the method: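 Assay system: Primary human umbilical vein endothelial cells | Quantity: 1250 cells per well | Medium: Supplemented EBM, 2% fetal bovine serum | Detection: CellTiter-Glo luminescence measuring cellular ATP | Read-out: % viability vs DMSO wells | Plate: Collagen-coated 384-well format | Times: 72 h exposure, 37 °C, 5% CO2, 30 min RT equilibration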

[2] = growth inhibitors of H69AR lung tumor, primary screen, human, duplicate replicates (AID 580;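 active means viability at or under a set limit in both replicates, limit being median viability minus 3 SD, cut at about 48% in these data, passing the limit was not always enough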;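 further: 100% = mean luminescence of untreated wells and 0% = no signal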); conditions: H69AR lung tumor cells viability, ATP luminescence, 72 h; at 10 µM; stronger effect = lower value
[3] = reversal of MRP1-mediated doxorubicin resistance, pilot screen, H69AR cells, doxorubicin co-treatment (AID 601); conditions: CellTiter-Glo, 72 h, at 10 µM; for differential viability (reversal): stronger effect = higher value
[4] = 384-well plate pilot, post-Golgi transport modulator project, inhibition of yeast transport mutant growth (AID 636; in the data active means inhibition above about 31%); conditions: absorbance 615 nm, about 18 h, stronger effect = higher value
[5] = growth suppression of yeast trafficking mutant, preliminary HTS, modulators of trafficking downstream of Golgi apparatus project, 1536-format plate, OD 615 nm (AID 637; in the data active means inhibition above about 30%); conditions: yeast transport mutant growth, absorbance 615 nm, 18 h; stronger effect = higher value
[6] = H69AR cells + 2 uM doxorubicin, measured here: viability with 2 uM doxorubicin, stronger effect = lower value
[7] = H69AR cells, compound alone cytotoxicity

Row | Compound | viability [1] | viability [2] | differential viability (reversal) ([3]; H69AR cells + 2 uM doxorubicin) | viability [3, 6] [%] | viability [3, 7] [%] | inhibition [4] | inhibition [5]
1 | CC(=O)N1C(=O)c2cccc3cccc(c23)C(=O)N1C(C)=O | 96.1% (inactive) | 91.8% (inactive) | -1.27% (inactive) | 93 | 91.8 | -1.05% (inactive) | -1.43% (inactive)
2 | Nc1ccc(Sc2nnnn2-c2ccccc2)c(Cl)c1 | 101% (inactive) | 92% (inactive) | -9.96% (inactive) | 102 | 92 | -6.32% (inactive) | -2.06% (inactive)
3 | CC1CCN(C(=O)c2ccc(C(=O)N3CCC(C)CC3)cc2)CC1 | 87.3% (inactive) | 101% (inactive) | 5.22% (inactive) | 95.4 | 101 | -0.66% (inactive) | 0.48% (inactive)
4 | COc1cccc(Nc2c(F)c(F)c(F)c(F)c2C(=O)O)c1 | 92.2% (inactive) | 99.7% (inactive) | 9.22% (inactive) | 90.5 | 99.7 | -5.84% (inactive) | -1.27% (inactive)
5 | CCc1cc2c(NCCC(=O)O)nc(C)nc2s1 | 89.2% (inactive) | 75.5% (inactive) | -12.1% (inactive) | 87.6 | 75.5 | 0.65% (inactive) | 13.3% (inactive)
6 | CN(C)CCNC(=O)c1ccc(COCC(F)(F)F)cc1 | 104% (inactive) | 84.6% (inactive) | 1.1% (inactive) | 83.5 | 84.6 | -7.07% (inactive) | -3.65% (inactive)
7 | Cn1c(=O)c2ccccc2n(Cc2ccccc2F)c1=O | 101% (inactive) | 85.2% (inactive) | -5.55% (inactive) | 90.8 | 85.2 | -0.66% (inactive) | 1.75% (inactive)
8 | CCc1ccc(NC(=O)c2cc(-c3ccco3)on2)cc1 | 75.1% (inactive) | 91.3% (inactive) | -16.3% (inactive) | 108 | 91.3 | -1.45% (inactive) | -4.6% (inactive)
9 | CCOC(=O)C1CCN(C(=O)c2c(-c3c(Cl)cccc3Cl)noc2C)CC1 | 95.8% (inactive) | 84.8% (inactive) | -6.21% (inactive) | 91.1 | 84.8 | -2.73% (inactive) | -9.68% (inactive)
10 | O=C(COc1ccc(Cl)cc1)Nc1ncccn1 | 106% (inactive) | 107% (inactive) | 14.6% (inactive) | 92.6 | 107 | -1.05% (inactive) | 4.13% (inactive)
11 | C=CCn1c(SCC(=O)NCC2CCCO2)nnc1C1CCCCC1 (configuration not stated) | 104% (inactive) | 97.5% (inactive) | 9.64% (inactive) | 87.8 | 97.5 | -6.88% (inactive) | -0.32% (inactive)
12 | CN=C(Nc1ccc2c(c1)OCO2)SC1CC(=O)N(c2ccccc2)C1=O (configuration not stated) | 78.3% (inactive) | 82.3% (inactive) | -0.04% (inactive) | 82.3 | 82.3 | -4.93% (inactive) | -0.79% (inactive)
13 | Cc1ccccc1NC(=O)C1CCC(C)(C(=O)O)C1(C)C (configuration not stated) | 92.7% (inactive) | 99.8% (inactive) | 0.94% (inactive) | 98.8 | 99.8 | -0.78% (inactive) | -7.3% (inactive)
14 | COc1ccccc1-n1cnnc1SCC(=O)c1ccc[nH]1 | 106% (inactive) | 108% (inactive) | 9.87% (inactive) | 98.1 | 108 | -2.21% (inactive) | 2.54% (inactive)
15 | CCc1ccc(NC(=O)CS(=O)CC(=O)NCC2OCCc3ccccc32)cc1 (configuration not stated) | 101% (inactive) | 99.1% (inactive) | 4.08% (inactive) | 95 | 99.1 | -0.93% (inactive) | 1.75% (inactive)
16 | CN1CCN(CC#CCC(O)(c2ccccc2)C2CCCC2)CC1 (configuration not stated) | 102% (inactive) | 91.7% (inactive) | 1.13% (inactive) | 90.5 | 91.7 | -6.4% (inactive) | -2.38% (inactive)
17 | CCOC(=O)C1CCCN(c2nc3ccccc3nc2C(C#N)C(=O)NCc2ccccc2)C1 (configuration not stated) | 80.6% (inactive) | 86.2% (inactive) | 0.385% (inactive) | 85.8 | 86.2 | -3.95% (inactive) | -1.27% (inactive)
18 | O=C(Cc1nn[nH]n1)NCCC1=CCCCC1 | 82.8% (inactive) | 95.7% (inactive) | 4.6% (inactive) | 91.1 | 95.7 | -1.04% (inactive) | -4.76% (inactive)
19 | CCn1c(=N)n(CC(=O)C23CC4CC(CC(C4)C2)C3)c2ccccc21 | 4.87% (active) | 83.1% (inactive) | -0.145% (inactive) | 83.2 | 83.1 | -5.27% (inactive) | 15.3% (inactive)
20 | CC(OC1=CC(=O)CCC1)C(=O)c1ccccc1 (configuration not stated) | 102% (inactive) | 108% (inactive) | 18% (inactive) | 89.8 | 108 | -2.6% (inactive) | -0.48% (inactive)
21 | O=c1nc(N2CCCC2)nc(Nc2ccccc2)[nH]1 | 100% (inactive) | 83.7% (inactive) | -3.31% (inactive) | 87 | 83.7 | -2.47% (inactive) | -4.92% (inactive)

Row | Compound | viability [1] | viability [2] | differential viability (reversal) ([3]; H69AR cells + 2 uM doxorubicin) | viability [3, 6] [%] | viability [3, 7] [%] | inhibition [4] | inhibition [5]
22 | O=C(CSc1nc2ccc(Cl)cc2[nH]1)NCc1ccco1 | 74.2% (inactive) | 65.4% (inactive) | -4.26% (inactive) | 69.6 | 65.4 | 0.65% (inactive) | 13.3% (inactive)
23 | COc1cccc(Nc2nc(=O)[nH]nc2C)c1 | 75.7% (inactive) | 87.3% (inactive) | 10.9% (inactive) | 76.4 | 87.3 | -2.08% (inactive) | 8.57% (inactive)
24 | CCS(=O)(=O)c1ccc(S(=O)(=O)CC)s1 | 104% (inactive) | 104% (inactive) | 0.02% (inactive) | 104 | 104 | -2.73% (inactive) | -1.59% (inactive)
25 | COc1cccc(CN(C(=O)c2cc3ccccc3oc2=O)C2CC2)c1 | 99.1% (inactive) | 102% (inactive) | 5.67% (inactive) | 96.1 | 102 | -0.13% (inactive) | 0% (inactive)
26 | CN(C)c1ccnc(NCc2ccccc2)c1C#N | 92.7% (inactive) | 85.8% (inactive) | 6.29% (inactive) | 79.5 | 85.8 | -4.53% (inactive) | 4.6% (inactive)
27 | CCOc1ccccc1Nc1nc2ccccc2[nH]1 | 92.7% (inactive) | 94.2% (inactive) | 1.97% (inactive) | 92.3 | 94.2 | 0.91% (inactive) | -6.03% (inactive)
28 | Nc1nc(SCc2ccc(Cl)cc2Cl)n[nH]1 | 85.8% (inactive) | 92.5% (inactive) | 4.17% (inactive) | 88.3 | 92.5 | -7.47% (inactive) | 0.79% (inactive)
29 | Cn1nc(-c2ccc(C(=O)NCC3CCCO3)cc2)c2ccccc2c1=O (configuration not stated) | 88.3% (inactive) | 84.7% (inactive) | 13.5% (inactive) | 71.2 | 84.7 | -3.12% (inactive) | 7.14% (inactive)
30 | O=C(NC1CCCC1)c1cc(-c2cccs2)on1 | 90.4% (inactive) | 88.6% (inactive) | 8.04% (inactive) | 80.6 | 88.6 | -4.21% (inactive) | 3.17% (inactive)
31 | Cc1cccc2cc(C#N)c(SCCN3CCCCC3)nc12 | 61.8% (inactive) | 68.2% (inactive) | -10% (inactive) | 78.2 | 68.2 | 1.35% (inactive) | -0.18% (inactive)
32 | Nc1nc2ccccc2n1/N=C/c1ccc(Br)cc1 | 72.4% (inactive) | 86.8% (inactive) | 4.02% (inactive) | 82.8 | 86.8 | -3.95% (inactive) | 8.57% (inactive)
33 | CCCn1nc(CC(=O)O)c2ccccc2c1=O | 98.2% (inactive) | 103% (inactive) | 8.11% (inactive) | 94.7 | 103 | -6.27% (inactive) | -3.02% (inactive)
34 | Cc1nc(SCC(=O)CC(=O)OC(C)C)c(C#N)c(C)c1C | 99.8% (inactive) | 95% (inactive) | 6.36% (inactive) | 88.7 | 95 | -2.8% (inactive) | 3.33% (inactive)
35 | CCCCNC(=O)C(C#N)c1nc2ccccc2nc1N1CCCC1 (configuration not stated) | 89.2% (inactive) | 100% (inactive) | -1.2% (inactive) | 102 | 100 | -4.93% (inactive) | -4.29% (inactive)
36 | O=C(O)C1CC=CCC1C(=O)Nc1cccc(C(=O)N2CCCCC2)c1 (configuration not stated) | 107% (inactive) | 91.9% (inactive) | 7.67% (inactive) | 84.2 | 91.9 | -5.2% (inactive) | 9.21% (inactive)
37 | COc1ccc(-c2nnc(-c3ccc(N)cc3)o2)cc1 | 95.9% (inactive) | 88.3% (inactive) | -2.75% (inactive) | 91.1 | 88.3 | -4.13% (inactive) | 3.81% (inactive)
38 | CCOC(=O)c1c(C)oc2ccc(O)c(CN(C)C)c12 | 77.4% (inactive) | 87.3% (inactive) | 3.6% (inactive) | 83.7 | 87.3 | -6.1% (inactive) | 2.22% (inactive)
39 | CCOC(=O)NC(c1ccccc1)C1CCCCC1=O (configuration not stated) | 103% (inactive) | 94.2% (inactive) | 5.88% (inactive) | 88.3 | 94.2 | -3.64% (inactive) | 0.32% (inactive)
40 | C/C(Cl)=C\Cn1c(Nc2ccc(C)cc2)nc2c1c(=O)n(C)c(=O)n2C | 77.5% (inactive) | 72.1% (inactive) | -11.2% (inactive) | 83.2 | 72.1 | -1.04% (inactive) | 1.75% (inactive)
41 | COCc1[nH]nc2c1C(C1C=CCCC1)C(C#N)=C(N)O2 (configuration not stated) | 68.9% (inactive) | 94.6% (inactive) | -4.19% (inactive) | 98.8 | 94.6 | -2.5% (inactive) | -1.11% (inactive)
